From ChEMBL document CHEMBL1133191, “Non-amidine-containing 1,2-dibenzamidobenzene inhibitors of human factor Xa with potent anticoagulant and antithrombotic activity” (J Med Chem, 2000)

Assays:
[1] = target: Coagulation factor X (Homo sapiens) (UniProt P00742); experiment: Binding affinity for human Coagulation factor X
Procedure, shortened: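 Apparent association constant with human factor Xa, determined by the method the paper cites. Each value is the mean of at least three separate experiments, with standard deviation under 20%.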

Homo sapiens = species: Homo sapiens; experiment: Prothrombin time activity, concentration required to double the time of clot formation in the prothrombin time assay; assay type: functional
Procedure, shortened: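 Prothrombin time clotting assay run as described in a cited reference. The value is the compound concentration (μM) that doubles the time to clot formation. It is the mean of at least three separate experiments, with standard deviation under 20%.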

[2] = target: Vitamin K-dependent protein C (Homo sapiens) (UniProt P04070); experiment: Measured for apparent association constant (binding affinity) for activated protein C
[3] = target: Coagulation factor XI (Homo sapiens) (UniProt P03951); experiment: Measured for apparent association constant (binding affinity) for Coagulation factor XI
[4] = target: T1, Coagulation factor XII (Homo sapiens) (UniProt P00748); experiment: Measured for apparent association constant (binding affinity) for Coagulation factor XII
T1 sequence (whole entry): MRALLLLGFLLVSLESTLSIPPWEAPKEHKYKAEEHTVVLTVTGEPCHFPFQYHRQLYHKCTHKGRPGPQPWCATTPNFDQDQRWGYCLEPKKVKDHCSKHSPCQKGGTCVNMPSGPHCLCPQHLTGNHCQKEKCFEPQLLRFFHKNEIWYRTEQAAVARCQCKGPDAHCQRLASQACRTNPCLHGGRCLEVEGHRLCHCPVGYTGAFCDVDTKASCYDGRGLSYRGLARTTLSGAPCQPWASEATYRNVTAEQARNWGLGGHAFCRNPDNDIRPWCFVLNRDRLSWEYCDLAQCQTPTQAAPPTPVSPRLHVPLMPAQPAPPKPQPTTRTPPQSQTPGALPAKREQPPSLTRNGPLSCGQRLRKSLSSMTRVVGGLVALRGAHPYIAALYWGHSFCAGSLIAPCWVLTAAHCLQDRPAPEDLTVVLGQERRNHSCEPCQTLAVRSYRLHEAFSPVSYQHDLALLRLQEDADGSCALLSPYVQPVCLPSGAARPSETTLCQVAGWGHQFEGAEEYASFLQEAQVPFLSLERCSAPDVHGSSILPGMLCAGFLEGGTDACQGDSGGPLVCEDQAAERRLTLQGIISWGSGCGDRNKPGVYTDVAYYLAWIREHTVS

[5] = Measured for apparent association constant (binding affinity) for Factor IIa
[6] = target: Tissue-type plasminogen activator (Homo sapiens) (UniProt P00750); experiment: Measured for apparent association constant (binding affinity) for Tissue type plasminogen activator
[7] = target: T2, Serine protease 1 (Bos taurus) (UniProt P00760); experiment: Measured for apparent association constant (binding affinity) for trypsin (bovine)
T2 sequence (whole entry): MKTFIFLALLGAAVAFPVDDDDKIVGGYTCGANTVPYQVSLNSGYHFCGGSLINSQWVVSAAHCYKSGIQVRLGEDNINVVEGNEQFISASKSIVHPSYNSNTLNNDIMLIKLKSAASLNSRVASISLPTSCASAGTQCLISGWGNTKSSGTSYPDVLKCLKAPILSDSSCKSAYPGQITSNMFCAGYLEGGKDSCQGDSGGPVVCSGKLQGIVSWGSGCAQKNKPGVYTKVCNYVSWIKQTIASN

[8] = target: Urokinase-type plasminogen activator (Homo sapiens) (UniProt P00749); experiment: Measured for apparent association constant (binding affinity) for Urokinase-type plasminogen activator
[9] = target: Plasminogen (Homo sapiens) (UniProt P00747); experiment: Measured for apparent association constant (binding affinity) for plasmin
[10] = target: Prothrombin (Homo sapiens) (UniProt P00734); experiment: Measured for apparent association constant (binding affinity) for Coagulation factor II

Sequence of Coagulation factor X (Homo sapiens) (P00742 41-179 limits assumed): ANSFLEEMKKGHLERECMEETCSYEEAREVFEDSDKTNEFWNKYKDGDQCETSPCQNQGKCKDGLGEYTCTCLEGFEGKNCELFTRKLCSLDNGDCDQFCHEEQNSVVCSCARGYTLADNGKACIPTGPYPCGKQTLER
Sequence of Coagulation factor X (Homo sapiens) (P00742 235-488 limits assumed): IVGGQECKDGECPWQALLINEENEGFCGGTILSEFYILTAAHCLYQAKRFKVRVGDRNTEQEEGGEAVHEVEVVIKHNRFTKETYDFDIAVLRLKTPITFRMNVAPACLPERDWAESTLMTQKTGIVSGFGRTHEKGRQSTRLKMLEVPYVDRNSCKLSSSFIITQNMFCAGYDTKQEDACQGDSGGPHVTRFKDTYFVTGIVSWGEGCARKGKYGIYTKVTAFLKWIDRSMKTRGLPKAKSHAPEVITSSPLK
Sequence of Coagulation factor XI (Homo sapiens) (P03951 19-387 limits assumed): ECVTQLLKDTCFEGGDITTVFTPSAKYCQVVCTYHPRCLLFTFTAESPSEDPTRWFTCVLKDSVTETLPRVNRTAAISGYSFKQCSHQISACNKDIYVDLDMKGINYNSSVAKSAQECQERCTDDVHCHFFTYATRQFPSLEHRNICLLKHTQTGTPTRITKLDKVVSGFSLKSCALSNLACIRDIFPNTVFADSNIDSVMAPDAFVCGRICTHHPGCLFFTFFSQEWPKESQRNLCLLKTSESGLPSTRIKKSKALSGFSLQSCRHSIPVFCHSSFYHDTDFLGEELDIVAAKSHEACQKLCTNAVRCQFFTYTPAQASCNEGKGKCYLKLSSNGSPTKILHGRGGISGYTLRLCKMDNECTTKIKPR
Sequence of Coagulation factor XI (Homo sapiens) (P03951 388-625 limits assumed): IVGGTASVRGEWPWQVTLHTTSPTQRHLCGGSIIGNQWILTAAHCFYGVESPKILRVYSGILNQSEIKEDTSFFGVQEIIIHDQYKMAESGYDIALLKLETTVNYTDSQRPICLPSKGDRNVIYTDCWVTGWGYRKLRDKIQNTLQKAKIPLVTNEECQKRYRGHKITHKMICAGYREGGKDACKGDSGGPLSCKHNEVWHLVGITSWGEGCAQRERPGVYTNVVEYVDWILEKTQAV
Sequence of Vitamin K-dependent protein C (Homo sapiens) (P04070 43-197 limits assumed): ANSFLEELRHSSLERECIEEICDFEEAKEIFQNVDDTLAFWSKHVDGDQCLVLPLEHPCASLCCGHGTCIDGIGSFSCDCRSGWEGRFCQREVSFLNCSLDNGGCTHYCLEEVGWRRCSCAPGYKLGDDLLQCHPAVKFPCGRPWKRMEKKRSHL
Sequence of Vitamin K-dependent protein C (Homo sapiens) (P04070 212-461 limits assumed): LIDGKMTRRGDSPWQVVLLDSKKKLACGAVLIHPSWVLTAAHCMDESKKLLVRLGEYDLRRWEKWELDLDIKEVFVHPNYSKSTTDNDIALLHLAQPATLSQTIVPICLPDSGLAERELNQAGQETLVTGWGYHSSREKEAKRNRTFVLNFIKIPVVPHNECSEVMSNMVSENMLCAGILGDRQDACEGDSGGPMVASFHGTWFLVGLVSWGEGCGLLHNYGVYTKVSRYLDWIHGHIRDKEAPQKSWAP
Sequence of Plasminogen (Homo sapiens) (P00747 whole entry, looked up): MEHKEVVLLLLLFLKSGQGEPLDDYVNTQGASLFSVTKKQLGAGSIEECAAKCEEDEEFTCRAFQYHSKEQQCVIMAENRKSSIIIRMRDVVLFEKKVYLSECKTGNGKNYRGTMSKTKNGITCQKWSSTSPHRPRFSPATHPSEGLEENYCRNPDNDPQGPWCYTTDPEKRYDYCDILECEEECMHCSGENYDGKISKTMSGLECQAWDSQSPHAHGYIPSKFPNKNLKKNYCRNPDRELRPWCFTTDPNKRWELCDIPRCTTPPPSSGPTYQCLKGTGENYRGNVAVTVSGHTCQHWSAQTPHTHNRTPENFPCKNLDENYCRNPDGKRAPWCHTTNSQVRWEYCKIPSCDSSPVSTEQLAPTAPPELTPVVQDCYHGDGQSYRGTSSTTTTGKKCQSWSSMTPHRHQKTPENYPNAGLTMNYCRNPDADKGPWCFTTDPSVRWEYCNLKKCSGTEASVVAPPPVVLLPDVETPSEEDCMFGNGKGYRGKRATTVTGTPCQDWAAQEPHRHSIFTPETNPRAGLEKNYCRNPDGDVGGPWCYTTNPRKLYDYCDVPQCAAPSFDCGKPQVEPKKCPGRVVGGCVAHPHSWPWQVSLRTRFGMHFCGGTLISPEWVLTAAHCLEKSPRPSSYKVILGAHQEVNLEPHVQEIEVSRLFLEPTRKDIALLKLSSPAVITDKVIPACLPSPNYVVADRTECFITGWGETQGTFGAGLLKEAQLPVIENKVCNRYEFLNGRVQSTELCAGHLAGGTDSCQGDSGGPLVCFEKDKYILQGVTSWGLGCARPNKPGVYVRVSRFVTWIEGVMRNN
Sequence of Tissue-type plasminogen activator (Homo sapiens) (P00750 36-562 limits assumed): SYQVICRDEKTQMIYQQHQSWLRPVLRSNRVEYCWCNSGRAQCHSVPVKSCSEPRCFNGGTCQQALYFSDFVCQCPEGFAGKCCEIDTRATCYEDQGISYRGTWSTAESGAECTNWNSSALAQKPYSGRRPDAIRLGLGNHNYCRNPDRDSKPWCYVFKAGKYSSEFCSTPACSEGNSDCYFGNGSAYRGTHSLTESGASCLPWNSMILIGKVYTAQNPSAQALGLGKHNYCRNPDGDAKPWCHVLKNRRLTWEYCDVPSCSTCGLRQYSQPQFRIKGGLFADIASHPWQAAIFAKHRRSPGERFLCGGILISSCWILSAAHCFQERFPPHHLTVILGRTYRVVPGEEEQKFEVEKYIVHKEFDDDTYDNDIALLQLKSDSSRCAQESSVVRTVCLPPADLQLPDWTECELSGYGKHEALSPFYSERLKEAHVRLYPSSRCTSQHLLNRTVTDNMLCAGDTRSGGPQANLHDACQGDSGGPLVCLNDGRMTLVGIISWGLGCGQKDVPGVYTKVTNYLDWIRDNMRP

Row | Structure (SMILES) | K ass [1] | PT (Homo sapiens) [µM] | also measured
1 | O=C(NCC1CCN(c2ccncc2)CC1)Nc1ccccc1NC(=O)c1ccccc1 | 5.9e+06 l M-1 | 6.2 | –
2 | CC(C)(C)c1ccc(C(=O)Nc2cc(C(=O)O)ccc2NC(=O)c2cccc(C(=N)N)c2)cc1 | 4.7e+08 l M-1 | 0.83 | –
3 | COc1ccc(C(=O)Nc2ccccc2NC(=O)NC2CCN(c3ccncc3)CC2)cc1 | 1.2e+07 l M-1 | 2.4 | –
4 | COc1ccc(C(=O)Nc2ccccc2NC(=O)NCC2CCN(c3ccncc3)CC2)cc1 | 6.2e+07 l M-1 | 0.96 | K ass [2]: < 10000 l M-1; K ass [3]: < 10000 l M-1; K ass [4]: < 10000 l M-1; K ass [5]: < 10000 l M-1; K ass [6]: < 10000 l M-1; K ass [7]: < 10000 l M-1; K ass [8]: < 10000 l M-1; K ass [9]: < 10000 l M-1
5 | CCOc1ccc(C(=O)Nc2ccccc2NC(=O)NCC2CCN(c3ccncc3)CC2)cc1 | 1.5e+07 l M-1 | 2.6 | –
6 | COc1ccc(C(=O)Nc2ccccc2NC(=O)C2CCN(c3ccncc3)CC2)cc1 | 2.3e+06 l M-1 | 9.7 | –
7 | COc1ccc(C(=O)Nc2ccccc2NC(=O)OCC2CCN(c3ccncc3)CC2)cc1 | 2e+07 l M-1 | 1.9 | –
8 | COc1ccc(C(=O)Nc2ccccc2NC(=O)OC2CCN(c3ccncc3)CC2)cc1 | 1.7e+07 l M-1 | 2.6 | –
9 | CC(C)(C)c1ccc(C(=O)Nc2ccccc2NC(=O)NCC2CCN(c3ccncc3)CC2)cc1 | 40000 l M-1 | – | –
10 | O=C(NCC1CCN(c2ccncc2)CC1)Nc1ccccc1NC(=O)c1ccc(Cl)cc1 | 1e+08 l M-1 | 0.58 | K ass [2]: < 10000 l M-1; K ass [10]: 60000 l M-1; K ass [3]: < 10000 l M-1; K ass [4]: < 10000 l M-1; K ass [7]: < 10000 l M-1; K ass [8]: < 10000 l M-1; K ass [9]: 90000 l M-1
11 | COc1ccc(C(=O)Nc2ccc(O)cc2NC(=O)c2ccc(C(C)(C)C)cc2)cc1 | 6.6e+06 l M-1 | > 50 | –
12 | COc1ccc(C(=O)Nc2ccccc2NC(=O)c2ccc(-c3ccncc3)cc2)cc1 | 9.2e+06 l M-1 | 9.5 | –
13 | COc1ccc(C(=O)Nc2ccccc2NC(=O)OCCC2CCN(c3ccncc3)CC2)cc1 | 2.5e+06 l M-1 | > 15 | –
